We go through 15 molecules from ChEMBL document CHEMBL1155269, “Synthesis and antibacterial activity of some new heterocycles incorporating phthalazine” (2009).

SMILES strings stand for the structures.

Test [1] deals with Bacillus thuringiensis. Nature of the test: Antibacterial activity against Bacillus thuringiensis at 2 mg/ml after 24 hrs by agar diffusion assay. Format: functional. The following applies: read-out: DIZ. The procedure, abridged:
(§1)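 Agar diffusion; compounds applied as 2 mg ml−1 solutions in DMSO to agar media seeded with the test bacterium (cultures maintained on nutrient agar). DMSO-only control included for each organism; ampicillin and chloramphenicol references at 2 mg ml−1. Plates incubated 24 h at 30 °C, then inhibition zone diameter (mm) measured.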

For test [2], the system named is Escherichia coli. Description: Antibacterial activity against Escherichia coli at 2 mg/ml after 24 hrs by agar diffusion assay. Type of test: functional. Particulars: read-out: DIZ. The procedure, abridged: as §1
In general terms: In agar diffusion tests the substance spreads into inoculated agar from a disc or well.

On to `N#CC(Br)C(=O)N1NC(=O)C2C3c4ccccc4C(c4ccccc43)C2C1=O` (centres undefined), for which the zone of inhibition at 2000 µg/mL in test [1] amounted to 16 mm; in test [2], 20 mm.

Regarding `CC1=Nc2c(s/c(=N\N)n2-c2ccccc2)C(=O)N2C(=O)C3C4c5ccccc5C(c5ccccc54)C3C(=O)N12` (centres undefined), the zone of inhibition at 2000 µg/mL in test [1] came out at 19 mm; in test [2], 13 mm. As for `N#CC(Br)(Br)C(=O)N1NC(=O)C2C3c4ccccc4C(c4ccccc43)C2C1=O` (centres undefined), the zone of inhibition at 2000 µg/mL was 27 mm in test [1] and 29 mm in test [2]. Consider `N#CC(C(=O)N1NC(=O)C2C3c4ccccc4C(c4ccccc43)C2C1=O)=C1SCCS1` (centres undefined), for which the zone of inhibition at 2000 µg/mL in test [1] was 13 mm. On to `CC1(C)S[C@@H]2[C@H](NC(=O)[C@H](N)c3ccccc3)C(=O)N2[C@H]1C(=O)O` [AMPICILLIN], for which the zone of inhibition at 2000 µg/mL in test [1] turned out to be 19 mm; in test [2], 18 mm. The like results for `Nc1c(C(=O)N2NC(=O)C3C4c5ccccc5C(c5ccccc54)C3C2=O)sc(=S)n1-c1ccccc1` (centres undefined) were, in that order, 16 mm and 11 mm. Consider `N=c1oc2ccccc2cc1C(=O)N1NC(=O)C2C3c4ccccc4C(c4ccccc43)C2C1=O` (centres undefined), for which the results for the zone of inhibition at 2000 µg/mL in test [1] and in test [2] were 20 mm and 12 mm, respectively.

Turning to `O=C(N[C@H](CO)[C@H](O)c1ccc([N+](=O)[O-])cc1)C(Cl)Cl` [CHLORAMPHENICOL], the zone of inhibition at 2000 µg/mL was determined as 20 mm in test [1] and 23 mm in test [2]. Consider `N#CC(C(=O)N1NC(=O)C2C3c4ccccc4C(c4ccccc43)C2C1=O)=C1SCCCS1` (centres undefined), for which the zone of inhibition at 2000 µg/mL in test [1] was 15 mm; in test [2], 16 mm. Consider `CSC(=S)C(C#N)C(=O)N1NC(=O)C2C3c4ccccc4C(c4ccccc43)C2C1=O` (centres undefined), for which the zone of inhibition at 2000 µg/mL in test [1] and in test [2] was 22 mm each time. In the case of `O=C1C2C3c4ccccc4C(c4ccccc43)C2C(=O)N2C(=O)c3sc(=S)n(-c4ccccc4)c3N=CN12` (centres undefined), the zone of inhibition at 2000 µg/mL in test [1] turned out to be 13 mm; in test [2], 12 mm.

For `O=C1NN(C(=O)c2cc3ccccc3oc2=O)C(=O)C2C3c4ccccc4C(c4ccccc43)C12` (centres undefined), the zone of inhibition at 2000 µg/mL is 16 mm in test [1] and 15 mm in test [2]. The like results for `CS/C(Nc1ccccc1)=C(/C#N)C(=O)N1NC(=O)C2C3c4ccccc4C(c4ccccc43)C2C1=O` (centres undefined) were, in that order, 26 mm and 30 mm. The like results for `CC1=Nc2c(sc(=S)n2-c2ccccc2)C(=O)N2C(=O)C3C4c5ccccc5C(c5ccccc54)C3C(=O)N12` (centres undefined) were, in that order, 16 mm and 11 mm. The like results for `Cc1cc(C)c2c(N/N=C(\C#N)C(=O)N3NC(=O)C4C5c6ccccc6C(c6ccccc65)C4C3=O)n[nH]c2n1` (centres undefined) were, in that order, 20 mm and 30 mm.
